Source: ChEMBL document CHEMBL4715687, “A benzoxazole derivative as an inhibitor of anaerobic choline metabolism by human gut microbiota” (RSC Med Chem, 2020)
Active and inactive are the calls of the source. The calls are words filed in the database; no cut-off is given here.

Tests used:
[1] = biological target: T1, Choline trimethylamine-lyase (Desulfovibrio alaskensis, UniProt Q30W70); experiment: (§1) Inhibition of N-terminal His6-tagged Desulfovibrio desulfuricans G20 CutC encoding 52 residues assessed as reduction in acetaldehyde using choline as substrate in presence of NADH-dependent yeast alcohol dehydrogenase by UV-Vis absorbance based assay
T1 sequence (Q30W70 whole entry): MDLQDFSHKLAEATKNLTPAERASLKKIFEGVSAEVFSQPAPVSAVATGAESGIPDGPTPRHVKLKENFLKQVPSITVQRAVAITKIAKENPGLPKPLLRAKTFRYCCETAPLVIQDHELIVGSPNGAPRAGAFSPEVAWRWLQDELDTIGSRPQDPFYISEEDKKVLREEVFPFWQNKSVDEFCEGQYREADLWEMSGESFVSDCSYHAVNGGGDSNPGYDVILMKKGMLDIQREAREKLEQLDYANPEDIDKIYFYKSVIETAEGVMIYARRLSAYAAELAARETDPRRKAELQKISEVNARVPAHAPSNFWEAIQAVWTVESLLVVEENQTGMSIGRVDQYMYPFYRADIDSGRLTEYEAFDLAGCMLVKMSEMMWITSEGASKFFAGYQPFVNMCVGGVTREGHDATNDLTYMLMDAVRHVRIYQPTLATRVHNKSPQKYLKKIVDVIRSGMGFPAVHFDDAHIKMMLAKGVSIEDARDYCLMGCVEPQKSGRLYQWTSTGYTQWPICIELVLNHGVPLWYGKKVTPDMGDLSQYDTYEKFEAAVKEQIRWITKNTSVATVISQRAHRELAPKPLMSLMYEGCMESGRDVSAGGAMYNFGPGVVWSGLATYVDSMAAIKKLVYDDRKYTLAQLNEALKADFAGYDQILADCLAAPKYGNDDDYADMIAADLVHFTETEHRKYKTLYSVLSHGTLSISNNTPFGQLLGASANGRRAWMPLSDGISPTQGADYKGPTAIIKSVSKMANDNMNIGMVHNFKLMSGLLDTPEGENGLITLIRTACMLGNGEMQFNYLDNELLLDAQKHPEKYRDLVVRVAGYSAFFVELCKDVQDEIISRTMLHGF

[2] = Metabolic stability in human intestinal S9 fraction assessed as parent compound remaining at 33 uM incubated for 2 hrs by LC/MS/MS analysis; assay type: ADME, subcellular, Intestine; conditions: read-out: Stabilty
Outline: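 Mixed-gender human intestinal S9 (4 mg mL−1 stock) in 100 mM potassium phosphate pH 7.4 with NADPH cofactor, 6 mM MgCl2 and 1 mM EDTA. Compound at 33 μM final, in triplicate, 2 h at 37 °C. No-cofactor negative control. Supernatant diluted and percent intact compound quantified by LC-MS/MS.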

[3] = Inhibition of CutC in Escherichia coli MS 200-1 assessed as reduction in d9-TMA formation using d9-choline chloride as substrate incubated for 4 hrs under anaerobic condition by LC-MS-MS analysis
[4] = Inhibition of CutC (unknown origin) in human feces assessed as reduction in TMA production using choline as substrate by LC-MS/MS analysis; assay type: tissue-based, Bacteria
Escherichia coli = experiment: Effect on d9-choline uptake in Escherichia coli MS 200-1 at 50 uM incubated for 15 mins by LC-MS/MS analysis; assay type: functional
Bacteria [5] = experiment: Non-competitive inhibition of CutC (unknown origin) assessed as reduction in Vmax with constant Km using choline as substrate at 5 uM by Lineweaver-Burk plot based Michelis-Menten analysis
Outline: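 D. desulfuricans G20 CutC (20 μM) activated by CutD (40 μM) with dithionite (150 μM) and SAM (200 μM), anaerobic, in 50 mM potassium phosphate pH 8.0 with 50 mM KCl for 1 h, then diluted 20-fold. Coupled to yeast ADH (0.4 μM) with NADH (200 μM). Choline varied, inhibitor absent or at 5 μM. A340 read every 20 s for 10 min. Kinetics by Michaelis–Menten and Lineweaver–Burk plots, n = 3.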

[6] = (§2) Binding affinity to CutC (unknown origin) by CM5 sensor chip immobilization based surface plasmon resonance analysis; design: species or system Bacteria
Bacteria [7] = experiment: as §2
[8] = biological target: T2, Choline trimethylamine-lyase (Desulfovibrio alaskensis) (UniProt Q30W70); experiment: as §1
T2 sequence (whole entry): T1 sequence (Q30W70 whole entry)

Bacteria [9] = experiment: Binding affinity to CutD (unknown origin) by CM5 sensor chip immobilization based surface plasmon resonance analysis
Saccharomyces cerevisiae = experiment: Effect on alcohol dehydrogenase activity in yeast at 5 to 50 uM in presence of NADH by colorimetric assay; conditions: dose 5-50 µM

## CC(O)CNC(=O)NC1CCN(Cc2ccccn2)CC1 (stereo unspecified)
[1]
  IC50: 73 µM
[2]
  remaining at 2 h, 33 µM: > 90%
[3]
  EC50: 87 µM

## O=C(Nc1ccc(N2CCOCC2)nc1)NC1CCCCNC1=O (stereo unspecified)
[1]
  IC50: 167 µM
[2]
  remaining at 2 h, 33 µM: > 90%
[3]
  EC50: 298 µM

## Cc1cccc(NC2CCN(C(=O)Nc3cn[nH]c3)CC2)n1
[1]
  IC50: 85 µM
[2]
  remaining at 2 h, 33 µM: > 90%
[3]
  EC50: 143 µM

## Cc1ccc(-n2nc(NC3CCN(C(N)=O)CC3)cc2C)cc1
[1]
  IC50: > 500 µM
[2]
  remaining at 2 h, 33 µM: > 90%
[3]
  EC50: > 1000 µM

## O=C(CCc1ccccc1OC(F)(F)F)NC1CCCCNC1=O (stereo unspecified)
[1]
  IC50: > 500 µM
[2]
  remaining at 2 h, 33 µM: > 90%
[3]
  EC50: > 1000 µM

## C[N+](C)(C)CC=O [BETAINE ALDEHYDE]
[1]
  IC50: 26 µM

## CN1CC=C[C@H](O)C1
[4]
  EC50: 83.9 µM
[3]
  EC50: 11 µM

## Cc1cc(C(=O)NC2CCNCC2)no1
[1]
  IC50: > 500 µM
[2]
  remaining at 2 h, 33 µM: > 90%
[3]
  EC50: > 1000 µM

## CN1CCC(NC(=O)NCCNc2ccccn2)CC1
[1]
  IC50: 199 µM
[2]
  remaining at 2 h, 33 µM: > 90%
[3]
  EC50: 354 µM

## COc1cc(CCNC(=O)NC2CCCCC2CO)ccc1F (stereo unspecified)
[1]
  IC50: 212 µM
[2]
  remaining at 2 h, 33 µM: > 90%
[3]
  EC50: 409 µM

## O=C(NC1CCCCC1CO)c1cc(F)cc2[nH]cnc12 (stereo unspecified)
[1]
  IC50: > 500 µM
[2]
  remaining at 2 h, 33 µM: > 90%
[3]
  EC50: > 1000 µM

## CC(C)Nc1cccc(C(=O)NCCCN2CCC(O)CC2)c1
[1]
  IC50: 210 µM
[2]
  remaining at 2 h, 33 µM: > 90%
[3]
  EC50: 376 µM

## O=C(NCc1nc(-c2ccccc2)n[nH]1)NC1CCC(O)CC1 (stereo unspecified)
[1]
  IC50: 49 µM
[2]
  remaining at 2 h, 33 µM: > 90%
[3]
  EC50: 79 µM

## O=C1NCCCCC1NC(=O)N1CCCc2cc(F)ccc21 (stereo unspecified)
[1]
  IC50: > 500 µM
[2]
  remaining at 2 h, 33 µM: > 90%
[3]
  EC50: > 1000 µM

## O=S(=O)(NCC1CCCC1O)c1ccc2cn[nH]c2c1 (stereo unspecified)
[1]
  IC50: 301 µM
[2]
  remaining at 2 h, 33 µM: > 90%
[3]
  EC50: 488 µM

## O=C(NC1CC1)C1CCN(Cc2nc3cc(F)ccc3o2)CC1
Escherichia coli
  Activity: inactive
Bacteria [5]
  inhibition: Active
[6]
  Kd: 4.05 µM
Bacteria [7]
  Activity: Dose-dependent effect
[8]
  inhibition: Dose-dependent effect
[1]
  IC50: 2.4 µM
[2]
  remaining at 2 h, 33 µM: > 90%
[4]
  EC50: 38 µM
Bacteria [9]
  Activity: Active
[3]
  EC50: 5.4 µM
Saccharomyces cerevisiae
  Activity: inactive

## Cn1c(N)nc2c(ncn2[C@@H]2O[C@H](CO)[C@@H](O)[C@H]2O)c1=O
[1]
  IC50: 110 µM
[2]
  remaining at 2 h, 33 µM: > 90%
[3]
  EC50: 175 µM
